Reference: ChEMBL document CHEMBL1938268, “Synthesis, characterization and in vitro biological evaluation of some novel diarylsulfonylureas as potential cytotoxic and antimicrobial agents” (Bioorg Med Chem Lett, 2012)
In brackets after ≈: the same amount, converted by molar mass.

Tests used:
[1] = Toxicity against Brine shrimp nauplii after 24 hrs; assay type: organism-based; settings: artemia salina, in vivo; read-out: ED50
How it was run: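 Artemia salina nauplii hatched 38 h in sterile brine (sea salt 38 g/L, pH 8.5) under aeration; 10 nauplii per vial exposed to graded compound concentrations in 5 mL final volume, 37 °C, 24 h under incandescent light. Survivors counted; percent lethality versus vehicle-treated controls; ED50 from probit analysis; podophyllotoxin positive control.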

[2] = system: Bacillus subtilis; experiment: Antibacterial activity against Bacillus subtilis NCIM 2063 after 24 hrs by agar well diffusion assay; assay type: functional; settings: NCIM 2063, 24 h
How it was run: (§1)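 Agar well diffusion per NCCLS; NCIM standard strains. Nutrient agar seeded with 0.1 mL bacterial suspension in sterile 0.85% saline at 10⁵ CFU/mL. Plates in triplicate, 37 0.5 °C, 24 h. MIC taken as lowest concentration giving complete growth inhibition.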

[3] = system: Staphylococcus aureus; experiment: Antibacterial activity against Staphylococcus aureus NCIM 2079 after 24 hrs by agar well diffusion assay; assay type: functional; settings: NCIM 2079, 24 h; how it was run: as §1
[4] = system: Micrococcus luteus; experiment: Antibacterial activity against Micrococcus luteus NCIM 2155 after 24 hrs by agar well diffusion assay; assay type: functional; settings: NCIM 2155, 24 h; how it was run: as §1
[5] = system: Pseudomonas aeruginosa; experiment: Antibacterial activity against Pseudomonas aeruginosa NCIM 2036 after 24 hrs by agar well diffusion assay; assay type: functional; settings: NCIM 2036, 24 h; how it was run: as §1
[6] = system: Klebsiella pneumoniae; experiment: Antibacterial activity against Klebsiella pneumoniae NCIM 5082 after 24 hrs by agar well diffusion assay; assay type: functional; settings: NCIM 5082, 24 h; how it was run: as §1
[7] = system: Escherichia coli; experiment: Antibacterial activity against Escherichia coli NCIM 2065 after 24 hrs by agar well diffusion assay; assay type: functional; settings: NCIM 2065, 24 h; how it was run: as §1
[8] = system: Proteus vulgaris; experiment: Antibacterial activity against Proteus vulgaris NCIM 2813 after 24 hrs by agar well diffusion assay; assay type: functional; settings: NCIM 2813, 24 h; how it was run: as §1
[9] = system: Candida albicans; experiment: Antifungal activity against Candida albicans NCIM 3102 after 48 hrs by agar well diffusion assay; assay type: functional; settings: NCIM 3102, 48 h
How it was run: (§2)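 Fungal spore suspensions in sterile distilled water set to final 10⁶ CFU/mL; 0.1 mL spread on Potato-Dextrose-Agar. NCCLS agar well diffusion with NCIM standard strains: 6 mm wells given 0.1 mL compound diluted in 1% DMSO, final 16 to 512 µg/mL. Triplicate plates held 48 h at 28 0.2 °C. MIC is lowest concentration fully inhibiting growth.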

[10] = system: Aspergillus niger; experiment: Antifungal activity against Aspergillus niger NCIM 548 after 48 hrs by agar well diffusion assay; assay type: functional; settings: NCIM 548, 48 h; how it was run: as §2
[11] = system: Aspergillus oryzae; experiment: Antifungal activity against Aspergillus oryzae NCIM 643 after 48 hrs by agar well diffusion assay; assay type: functional; settings: NCIM 643, 48 h; how it was run: as §2
[12] = system: Penicillium chrysogenum; experiment: Antifungal activity against Penicillium chrysogenum NCIM 738 after 48 hrs by agar well diffusion assay; assay type: functional; settings: NCIM 738, 48 h; how it was run: as §2
[13] = system: Bacillus pumilus; experiment: Antibacterial activity against Bacillus pumilus NCIM 2327 after 24 hrs by agar well diffusion assay; settings: NCIM 2327, 24 h

Which LC50 at 24 h [1] does the source give for `Cc1ccc(S(=O)(=O)NC(=O)Nc2ccccc2C(=O)/C=C/c2cccc(Br)c2)cc1` here?
Its LC50 at 24 h is 4.02 µg/mL (≈ 8.05 µM).

What about the MIC [2] of the same compound?
Its MIC is 16 µg/mL (≈ 32 µM).

What about the MIC [3] of the same compound?
The MIC was 64 µg/mL (≈ 128 µM).

And the MIC [4]?
The MIC was 16 µg/mL (≈ 32 µM).

And the MIC [5]?
The MIC was 32 µg/mL (≈ 64.1 µM).

What about the MIC [6] of the same compound?
Its MIC is 128 µg/mL (≈ 256 µM).

What about the MIC [7] of the same compound?
Its MIC is 16 µg/mL (≈ 32 µM).

What about the MIC [8] of the same compound?
The MIC was 16 µg/mL (≈ 32 µM).

And the MIC [9]?
The MIC was 128 µg/mL (≈ 256 µM).

What about the MIC [10] of the same compound?
Its MIC is 64 µg/mL (≈ 128 µM).

And the MIC [11]?
The MIC was 128 µg/mL (≈ 256 µM).

And the MIC [12]?
Its MIC is 128 µg/mL (≈ 256 µM).

What about the MIC [13] of the same compound?
Its MIC is 16 µg/mL (≈ 32 µM).

With `C=CCOc1ccc(/C=C/C(=O)c2ccccc2NC(=O)NS(=O)(=O)c2ccc(C)cc2)cc1` as the compound, how does the LC50 at 24 h [1] read?
Its LC50 at 24 h is 6.11 µg/mL (≈ 12.8 µM).

And the MIC [2]?
Its MIC is 32 µg/mL (≈ 67.1 µM).

And the MIC [3]?
Its MIC is 16 µg/mL (≈ 33.6 µM).

And the MIC [4]?
The MIC was 32 µg/mL (≈ 67.1 µM).

What about the MIC [5] of the same compound?
Its MIC is 16 µg/mL (≈ 33.6 µM).

What about the MIC [6] of the same compound?
Its MIC is 16 µg/mL (≈ 33.6 µM).

And the MIC [7]?
The MIC was 32 µg/mL (≈ 67.1 µM).

What about the MIC [8] of the same compound?
Its MIC is 16 µg/mL (≈ 33.6 µM).

And the MIC [9]?
Its MIC is 16 µg/mL (≈ 33.6 µM).

What about the MIC [10] of the same compound?
The MIC was 16 µg/mL (≈ 33.6 µM).

And the MIC [11]?
Its MIC is 16 µg/mL (≈ 33.6 µM).

And the MIC [12]?
The MIC was 16 µg/mL (≈ 33.6 µM).

And the MIC [13]?
The MIC was 16 µg/mL (≈ 33.6 µM).

What does the source list for `Cc1ccc(S(=O)(=O)NC(=O)Nc2ccccc2C(=O)/C=C/C=C/c2ccccc2)cc1`?
LC50 at 24 h [1]: 18.2 µg/mL (≈ 40.8 µM); MIC [2]: 128 µg/mL (≈ 287 µM); MIC [3]: 128 µg/mL (≈ 287 µM); MIC [4]: 256 µg/mL (≈ 573 µM); MIC [5]: 128 µg/mL (≈ 287 µM); MIC [6]: 256 µg/mL (≈ 573 µM); MIC [7]: 128 µg/mL (≈ 287 µM); MIC [8]: 256 µg/mL (≈ 573 µM); MIC [9]: 256 µg/mL (≈ 573 µM); MIC [10]: 256 µg/mL (≈ 573 µM); MIC [11]: 256 µg/mL (≈ 573 µM); MIC [12]: 256 µg/mL (≈ 573 µM); MIC [13]: 128 µg/mL (≈ 287 µM)

What does the source list for `Cc1ccc(S(=O)(=O)NC(=O)Nc2ccccc2C(=O)/C=C/c2ccc[nH]2)cc1`?
LC50 at 24 h [1]: 32.1 µg/mL (≈ 78.4 µM); MIC [2]: 256 µg/mL (≈ 625 µM); MIC [3]: 128 µg/mL (≈ 313 µM); MIC [4]: 256 µg/mL (≈ 625 µM); MIC [5]: 256 µg/mL (≈ 625 µM); MIC [6]: 256 µg/mL (≈ 625 µM); MIC [7]: 128 µg/mL (≈ 313 µM); MIC [8]: 256 µg/mL (≈ 625 µM); MIC [9]: 256 µg/mL (≈ 625 µM); MIC [10]: 256 µg/mL (≈ 625 µM); MIC [11]: 256 µg/mL (≈ 625 µM); MIC [12]: 256 µg/mL (≈ 625 µM); MIC [13]: 128 µg/mL (≈ 313 µM)

For `Cc1ccc(S(=O)(=O)NC(=O)Nc2ccccc2C(=O)/C=C/c2cccnc2)cc1`, which LC50 at 24 h [1] is on record?
The LC50 at 24 h was 14.1 µg/mL (≈ 33.4 µM).

What about the MIC [2] of the same compound?
The MIC was 128 µg/mL (≈ 304 µM).

What about the MIC [3] of the same compound?
The MIC was 128 µg/mL (≈ 304 µM).

And the MIC [4]?
The MIC was 128 µg/mL (≈ 304 µM).

What about the MIC [5] of the same compound?
The MIC was 128 µg/mL (≈ 304 µM).

And the MIC [6]?
Its MIC is 128 µg/mL (≈ 304 µM).

What about the MIC [7] of the same compound?
The MIC was 128 µg/mL (≈ 304 µM).

And the MIC [8]?
The MIC was 128 µg/mL (≈ 304 µM).

What about the MIC [9] of the same compound?
Its MIC is 128 µg/mL (≈ 304 µM).

And the MIC [10]?
Its MIC is 128 µg/mL (≈ 304 µM).

What about the MIC [11] of the same compound?
Its MIC is 128 µg/mL (≈ 304 µM).

What about the MIC [12] of the same compound?
The MIC was 128 µg/mL (≈ 304 µM).

What about the MIC [13] of the same compound?
The MIC was 128 µg/mL (≈ 304 µM).

Which results are given for `Cc1ccc(S(=O)(=O)NC(=O)Nc2ccccc2C(=O)/C=C/c2ccncc2)cc1`?
LC50 at 24 h [1]: 16.8 µg/mL (≈ 39.9 µM); MIC [2]: 128 µg/mL (≈ 304 µM); MIC [3]: 64 µg/mL (≈ 152 µM); MIC [4]: 64 µg/mL (≈ 152 µM); MIC [5]: 128 µg/mL (≈ 304 µM); MIC [6]: 64 µg/mL (≈ 152 µM); MIC [7]: 64 µg/mL (≈ 152 µM); MIC [8]: 64 µg/mL (≈ 152 µM); MIC [9]: 64 µg/mL (≈ 152 µM); MIC [10]: 64 µg/mL (≈ 152 µM); MIC [11]: 64 µg/mL (≈ 152 µM); MIC [12]: 64 µg/mL (≈ 152 µM); MIC [13]: 64 µg/mL (≈ 152 µM)

Which LC50 at 24 h [1] does the source give for `Cc1ccc(S(=O)(=O)NC(=O)Nc2ccccc2C(=O)/C=C/c2c3ccccc3cc3ccccc23)cc1` here?
The LC50 at 24 h was 44.3 µg/mL (≈ 85.1 µM).

What about the MIC [2] of the same compound?
Its MIC is 512 µg/mL (≈ 983 µM).

What about the MIC [3] of the same compound?
The MIC was 512 µg/mL (≈ 983 µM).

What about the MIC [4] of the same compound?
The MIC was 512 µg/mL (≈ 983 µM).

And the MIC [5]?
The MIC was 512 µg/mL (≈ 983 µM).

What about the MIC [6] of the same compound?
The MIC was 512 µg/mL (≈ 983 µM).

What about the MIC [7] of the same compound?
Its MIC is 512 µg/mL (≈ 983 µM).

What about the MIC [8] of the same compound?
The MIC was 512 µg/mL (≈ 983 µM).

What about the MIC [9] of the same compound?
Its MIC is 512 µg/mL (≈ 983 µM).

What about the MIC [10] of the same compound?
Its MIC is 512 µg/mL (≈ 983 µM).

And the MIC [11]?
Its MIC is 512 µg/mL (≈ 983 µM).

What about the MIC [12] of the same compound?
The MIC was 512 µg/mL (≈ 983 µM).

And the MIC [13]?
The MIC was 512 µg/mL (≈ 983 µM).
